Reference: ChEMBL document CHEMBL4184092, “Chemical constituents from Taraxacum officinale and their α-glucosidase inhibitory activities” (Bioorg Med Chem Lett, 2018)
Active and inactive are the calls of the source. No cut-off for these calls is given here.

How the values were obtained:
Saccharomyces cerevisiae [1] = test: Mixed type inhibition of Saccharomyces cerevisiae alpha-glucosidase using p-nitro-phenyl-alpha-D-glucopyranoside as substrate preincubated with enzyme followed by substrate addition measured after 10 mins by Lineweaver-Burk plot analysis
Procedure, shortened: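 Baker's yeast α-glucosidase (stock 0.11 U/ml in 50 mM PBS) mixed with sample and incubated at 36 °C, then p-nitrophenyl-α-D-glucopyranoside added at various concentrations and incubated at 36 °C for 10 min. Initial velocity was taken as the rate of change of absorbance at 405 nm per min. Inhibition type was assigned from Lineweaver-Burk plots.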

Saccharomyces cerevisiae [2] = test: Inhibition of Saccharomyces cerevisiae alpha-glucosidase using p-nitro-phenyl-alpha-D-glucopyranoside as substrate at 200 uM preincubated with enzyme followed by substrate addition measured after 10 mins for every 2.5 to 5 mins relative to control
Procedure, shortened: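 Sample mixed with baker's yeast alpha-glucosidase stock (0.11 U/ml in 50 mM PBS) and preincubated at 36 °C. pNPG stock (1.35 mM) then added, incubated 10 min at 36 °C, and absorbance at 405 nm read every 2.5–5 min. PBS replaced sample as control. % inhibition = [1 − (ΔAbs sample/ΔAbs control)] × 100; triplicates; IC50 from six-concentration dose-inhibition curve.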

[3] = Inhibition of Saccharomyces cerevisiae alpha-glucosidase using p-nitro-phenyl-alpha-D-glucopyranoside as substrate preincubated with enzyme followed by substrate addition measured after 10 mins for every 2.5 to 5 mins
Saccharomyces cerevisiae [4] = test: Competitive inhibition of Saccharomyces cerevisiae alpha-glucosidase using p-nitro-phenyl-alpha-D-glucopyranoside as substrate preincubated with enzyme followed by substrate addition measured after 10 mins by Lineweaver-Burk plot analysis
Procedure, shortened: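 Baker's yeast alpha-glucosidase (stock 0.11 U/ml in 50 mM PBS) with pNPG at various concentrations, 36 °C. Initial velocity taken as the per-minute change in 405 nm absorbance. Inhibition type assigned from Lineweaver-Burk plots at several inhibitor levels plus an uninhibited series.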

| Compound | inhibition (Saccharomyces cerevisiae [1]) | inhibition (Saccharomyces cerevisiae [2]) | IC50 [3] | inhibition (Saccharomyces cerevisiae [4]) |
| --- | --- | --- | --- | --- |
| O=c1cc(-c2ccc(O)c(O)c2)oc2cc(O)cc(O)c12 [LUTEOLIN] | Active | 99.6% | 39.8 µM |  |
| C[C@H]1O[C@H](O[C@H]2[C@H](O)[C@@H](O)[C@@H](O[C@H]3[C@H](O)[C@@H](O)C(O)O[C@@H]3CO)O[C@@H]2CO)[C@H](O)[C@@H](O)[C@@H]1N[C@H]1C=C(CO)[C@@H](O)[C@H](O)[C@H]1O (stereo partly drawn) [ACARBOSE] |  | 51.8% | 180 µM |  |
| O=C(CO)c1c[nH]c2ccccc12 |  | 1.6% |  |  |
| COc1cc(-c2cc(=O)c3c(O)cc(O)cc3o2)cc(OC)c1O[C@@H](CO)[C@@H](O)c1ccc(O)cc1 |  | 8.3% |  |  |
| O=c1ccc2cc(O[C@@H]3O[C@H](CO)[C@@H](O)[C@H](O)[C@H]3O)c(O)cc2o1 |  | 1.8% |  |  |
| C=C1C(=O)O[C@@H]2/C=C(\C)CC/C=C(\C(=O)O[C@@H]3O[C@H](CO)[C@@H](O)[C@H](O)[C@H]3O)CC[C@@H]12 |  | 13.1% |  |  |
| O=C1C[C@@H](O[C@@H]2O[C@H](CO)[C@@H](O)[C@H](O)[C@H]2OC(=O)Cc2ccc(O)cc2)CO1 |  | 57.6% | 181 µM |  |
| O=C1C[C@@H](O[C@@H]2O[C@H](CO)[C@@H](O)[C@H](OC(=O)Cc3ccc(O)cc3)[C@H]2OC(=O)Cc2ccc(O)cc2)CO1 |  | 58.3% | 152 µM |  |
| O=C(Cc1ccc(O)cc1)O[C@H]1[C@@H](O)[C@H](OC(=O)Cc2ccc(O)cc2)[C@H](OC(=O)Cc2ccc(O)cc2)[C@@H](O)[C@@H]1O |  | 77.6% | 61.2 µM | Active |
| COc1cc([C@H](OC)[C@H](CO)Oc2c(OC)cc(-c3cc(=O)c4c(O)cc(O)cc4o3)cc2OC)ccc1O |  | 9.1% |  |  |
| Nc1ncnc2c1ncn2[C@@H]1O[C@H](CO)[C@@H](O)[C@H]1O |  | 10.3% |  |  |
| COC(=O)C[C@@H](CO)O[C@@H]1O[C@H](CO)[C@@H](O)[C@H](OC(=O)Cc2ccccc2)[C@H]1OC(=O)Cc1ccc(O)cc1 |  | 59.7% | 150 µM |  |
| COc1cc(-c2cc(=O)c3c(O)cc(O)cc3o2)cc(OC)c1O [TRICIN] |  | 59.1% | 162 µM |  |
| COC(=O)/C=C/c1ccc(O)c(O)c1 |  | 1.6% |  |  |
| COC(=O)C[C@@H](CO)O[C@@H]1O[C@H](CO)[C@@H](O)[C@H](OC(=O)Cc2ccccc2)[C@H]1OC(=O)C(=O)c1ccc(O)cc1 |  | 56.6% | 165 µM |  |
| CC1(C)C[C@H](O)C[C@@]2(C)OC(=O)C=C12 |  | 8.8% |  |  |
| COC(=O)C[C@@H](CO)O[C@@H]1O[C@H](CO)[C@@H](O)[C@H](O)[C@H]1OC(=O)C(=O)c1ccc(O)cc1 |  | 56.6% | 165 µM |  |
| CC1=CC(=O)CC(C)(C)[C@]1(O)/C=C/[C@@H](C)O[C@@H]1O[C@H](CO)[C@@H](O)[C@H](O)[C@H]1O |  | 9.4% |  |  |
| CC(=O)/C=C/C1=C(C)[C@@H](O)[C@@H](O[C@@H]2O[C@H](CO)[C@@H](O)[C@H](O)[C@H]2O)CC1(C)C |  | 0% |  |  |
| CC1(C)C[C@@H](O)C[C@@]2(C)OC(=O)C=C12 |  | 6.4% |  |  |
| O=C1C[C@@H](O[C@@H]2O[C@H](CO)[C@@H](O)[C@H](OC(=O)Cc3ccccc3)[C@H]2OC(=O)Cc2ccc(O)cc2)CO1 | Active | 58.9% | 145 µM |  |
| CC(=O)/C=C/[C@]12O[C@@]1(C)C[C@@H](O)CC2(C)C |  | 17.6% |  |  |
| COc1cc([C@H](OC)[C@@H](CO)Oc2c(OC)cc(-c3cc(=O)c4c(O)cc(O)cc4o3)cc2OC)ccc1O |  | 13.2% |  |  |
| COc1cc(-c2cc(=O)c3c(O)cc(O)cc3o2)ccc1O |  | 56.9% |  |  |
| COc1cc(/C=C/CO)cc(OC)c1O[C@@H]1O[C@H](CO)[C@@H](O)[C@H](O)[C@H]1O |  | 1.8% |  |  |
| COc1cc(-c2cc(=O)c3c(O)cc(O)cc3o2)cc(OC)c1O[C@H](CO)[C@@H](O)c1ccc(O)cc1 |  | 8.7% |  |  |
| CC(=O)/C=C/C1=C(C)[C@@H](O)[C@@H](O)CC1(C)C |  | 11.5% |  |  |
| COc1cc(-c2oc3cc(O)cc(O)c3c(=O)c2O)cc(O)c1OC |  | 57.4% | 154 µM |  |
| CC1=CC(=O)CC(C)(C)[C@@]1(O)/C=C/[C@@H](C)O[C@@H]1O[C@H](CO)[C@@H](O)[C@H](O)[C@H]1O |  | 13.7% |  |  |
